Drawing on ChEMBL document CHEMBL3392966, “Antiproliferative activity of synthetic fatty acid amides from renewable resources” (Bioorg Med Chem, 2015), this text covers TGI, GI50 and LC50 for 6 molecules.

The subject of series [1] is MCF7. Kind of series: Antiproliferative activity against human MCF7 cells assessed as tumor growth inhibition after 48 hrs by sulforhodamine B assay. Format: functional. The note with it: MCF7, 48 h. An outline of the steps:
(§1)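 Tumor cells grown in RPMI 1640 with 5% fetal bovine serum, with penicillin/streptomycin in experimental cultures. Exposed in 96-well plates to samples in DMSO/RPMI at 0.25, 2.5, 25 and 250 µg/mL, 37 °C, 5% CO2, 48 h. Fixed with 50% trichloroacetic acid before (T0) and after treatment, protein stained with sulforhodamine B and read at 540 nm. GI50, TGI and LC50 in µg/mL from dose-response curves by non-linear regression.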
In general terms: The SRB assay estimates cell density from bound dye.

Series [2] deals with NCI-H460. Kind of series: Antiproliferative activity against human NCI-H460 cells assessed as tumor growth inhibition after 48 hrs by sulforhodamine B assay. Format: functional. To be noted: NCI-H460, 48 h. In a few lines: as §1
The test system of series [3] is HaCaT. Kind of series: Cytotoxicity against human HaCaT cells assessed as tumor growth inhibition after 48 hrs by sulforhodamine B assay. Format: cell-based. An outline of the steps: (§2)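 Non-tumor lines (human HaCaT keratinocytes; Vero) in RPMI 1640 with 5% FBS, with penicillin/streptomycin added to experimental cultures. 48 h exposure at 0.25–250 µg/mL (DMSO/RPMI), 37 °C, 5% CO2. TCA fixation at time zero and at end, sulforhodamine B protein stain, absorbance 540 nm. TGI (total growth inhibition) from non-linear regression of the dose-response curve.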

Series [4] relates to NCI/ADR-RES. Kind of series: Antiproliferative activity against human NCI/ADR-RES cells after 48 hrs by sulforhodamine B assay. Format: functional. In a few lines:
as §1

In series [5] the test system is HaCaT. Kind of series: Cytotoxicity against human HaCaT cells after 48 hrs by sulforhodamine B assay. It counts as cell-based.
Series [6] can be described thus: Antiproliferative activity against human PC3 cells assessed as tumor growth inhibition after 48 hrs by sulforhodamine B assay. Format: functional. The note with it: PC-3, 48 h. In a few lines:
as §1

For series [7], the system named is U-251. The experiment in a line: Antiproliferative activity against human U251 cells assessed as tumor growth inhibition after 48 hrs by sulforhodamine B assay. To be noted: U-251, 48 h. Format: functional. In a few lines: as §1
A short description of series [8]: Antiproliferative activity against human OVCAR3 cells assessed as tumor growth inhibition after 48 hrs by sulforhodamine B assay. Format: functional. To be noted: OVCAR-3, 48 h. An outline of the steps: as §1
Series [9] is described as follows: Antiproliferative activity against human PC3 cells after 48 hrs by sulforhodamine B assay. Format: functional. To be noted: PC-3, 48 h. An outline of the steps:
as §1

The subject of series [10] is U-251. Kind of series: Antiproliferative activity against human U251 cells after 48 hrs by sulforhodamine B assay. Format: functional. The note with it: U-251, 48 h. An outline of the steps: as §1
For series [11], the system named is NCI-H460. The experiment in a line: Antiproliferative activity against human NCI-H460 cells after 48 hrs by sulforhodamine B assay. To be noted: NCI-H460, 48 h. It counts as functional. An outline of the steps:
as §1

Series [12] concerns NCI/ADR-RES. Kind of series: Antiproliferative activity against human NCI/ADR-RES cells assessed as tumor growth inhibition after 48 hrs by sulforhodamine B assay. Format: functional. An outline of the steps:
as §1

Series [13] concerns 786-0. The experiment in a line: Antiproliferative activity against human 786-0 cells assessed as tumor growth inhibition after 48 hrs by sulforhodamine B assay. To be noted: 786-0, 48 h. Format: functional. An outline of the steps:
as §1

The test system of series [14] is 786-0. The experiment in a line: Antiproliferative activity against human 786-0 cells after 48 hrs by sulforhodamine B assay. Format: functional. To be noted: 786-0, 48 h. An outline of the steps:
as §1

Series [15] is described as follows: Antiproliferative activity against human OVCAR3 cells after 48 hrs by sulforhodamine B assay. The note with it: OVCAR-3, 48 h. It counts as functional. In a few lines: as §1
The test system of series [16] is MCF7. Kind of series: Antiproliferative activity against human MCF7 cells after 48 hrs by sulforhodamine B assay. The note with it: MCF7, 48 h. Format: functional. In a few lines:
as §1

For series [17], the system named is U-251. Kind of series: Cytotoxicity against human U251 cells. It counts as cell-based.
Series [18] has as its system Vero. Kind of series: Cytotoxicity against african green monkey Vero cells after 48 hrs by sulforhodamine B assay. It counts as cell-based. To be noted: chlorocebus sabaeus.
In series [19] the test system is Vero. Kind of series: Cytotoxicity against african green monkey Vero cells assessed as tumor growth inhibition after 48 hrs by sulforhodamine B assay. It counts as cell-based. The note with it: chlorocebus sabaeus. An outline of the steps:
as §2

Converted amounts (≈) assume the structure as drawn.

With `CCCCCC[C@@H](O)C/C=C\CCCCCCCC(=O)NCc1ccccc1`, the total growth inhibition concentration (TGI) in series [1] was 104 µg/mL (≈ 270 µM); in [2], 179 µg/mL (≈ 461 µM); in series [3] it was 66.5 µg/mL (≈ 172 µM); in series [6] it was 123 µg/mL (≈ 316 µM); in series [7], 47.5 µg/mL (≈ 123 µM); in [8], 86 µg/mL (≈ 222 µM). Further, the total growth inhibition concentration (TGI) in [12] was found to be 46.6 µg/mL (≈ 120 µM); in series [13], 71.5 µg/mL (≈ 184 µM). In addition, the GI50 in series [4] was 8.6 µg/mL (≈ 22.2 µM); in series [9], 123 µg/mL (≈ 316 µM); in [10] it was 8.6 µg/mL (≈ 22.2 µM); in series [11] it was 32.3 µg/mL (≈ 83.3 µM); in series [14] it was 32.3 µg/mL (≈ 83.3 µM); in series [15], 31.6 µg/mL (≈ 81.5 µM). Further, the GI50 in [16] stood at 37.8 µg/mL (≈ 97.5 µM). In addition, the 50% lethal concentration (LC50) in series [5] worked out at 30.8 µg/mL (≈ 79.5 µM).
Regarding `CCCCCC[C@@H](O)C/C=C\CCCCCCCC(=O)N[C@@H](C)c1ccccc1`, the concentration for total growth inhibition (TGI) in [1] is 84.5 µg/mL (≈ 210 µM); in [2] it was 132 µg/mL (≈ 329 µM); in series [6], 142 µg/mL (≈ 353 µM); in series [7] it was 13.9 µg/mL (≈ 34.6 µM); in series [8], greater than 250 µg/mL; in series [12], greater than 250 µg/mL. In addition, the concentration for total growth inhibition (TGI) in series [13] was determined as 60.1 µg/mL (≈ 150 µM). Also, the GI50 in [4] was found to be 1.9 µg/mL (≈ 4.73 µM); in [9], 11.7 µg/mL (≈ 29.1 µM); in [10] it was 3.6 µg/mL (≈ 8.96 µM); in [11], 8.3 µg/mL (≈ 20.7 µM); in series [14], 6.7 µg/mL (≈ 16.7 µM); in series [15], 11.1 µg/mL (≈ 27.6 µM). Further, in series [16], the GI50 is 5.1 µg/mL (≈ 12.7 µM). For the same molecule, the LC50 in series [17] was determined as 63.6 µg/mL (≈ 158 µM); in series [5], 9.7 µg/mL (≈ 24.2 µM).
With `CCCCCC[C@@H](O)C/C=C\CCCCCCCC(=O)N1CCCC1`, the TGI in series [1] is 1.5 µg/mL (≈ 4.27 µM); in [2] it was 6.2 µg/mL (≈ 17.6 µM); in series [6], 4.3 µg/mL (≈ 12.2 µM); in series [7], 4.4 µg/mL (≈ 12.5 µM); in series [8] it was 4.1 µg/mL (≈ 11.7 µM); in series [12], 4 µg/mL (≈ 11.4 µM). Also, the concentration for total growth inhibition (TGI) stood at 6.9 µg/mL (≈ 19.6 µM) in series [13] and 6.8 µg/mL (≈ 19.3 µM) in [19]. The GI50 in [4] is 4 µg/mL (≈ 11.4 µM); in series [9], 6.2 µg/mL (≈ 17.6 µM); in series [10], 1.5 µg/mL (≈ 4.27 µM); in series [11] it was 6.9 µg/mL (≈ 19.6 µM); in series [14], 4.1 µg/mL (≈ 11.7 µM); in [15], 4.3 µg/mL (≈ 12.2 µM). The GI50 in [16] stood at 4.4 µg/mL (≈ 12.5 µM). This molecule had an LC50 in [18] of 4 µg/mL (≈ 11.4 µM).
For `CCCCC/C=C\C/C=C\CCCCCCCC(=O)N[C@@H](C)c1ccccc1`, the TGI is 38.6 µg/mL (≈ 101 µM) in series [1]; 38.9 µg/mL (≈ 101 µM) in [2]; 77.2 µg/mL (≈ 201 µM) in series [3]; 7.7 µg/mL (≈ 20.1 µM) in series [6]; 5.1 µg/mL (≈ 13.3 µM) in series [7]; 20 µg/mL (≈ 52.1 µM) in series [8]. For the same molecule, the concentration for total growth inhibition (TGI) turned out to be 16.4 µg/mL (≈ 42.8 µM) in series [12] and 7.7 µg/mL (≈ 20.1 µM) in series [13]. Further, the GI50 in series [4] worked out at 3 µg/mL (≈ 7.82 µM); in series [9], 6.8 µg/mL (≈ 17.7 µM); in series [10] it was 0.7 µg/mL (≈ 1.82 µM); in [11] it was 6.1 µg/mL (≈ 15.9 µM); in [14], 3.2 µg/mL (≈ 8.34 µM); in series [15] it was 3.5 µg/mL (≈ 9.12 µM). In series [16], the GI50 amounted to 5.3 µg/mL (≈ 13.8 µM). For the same molecule, in [5], the LC50 is 1.3 µg/mL (≈ 3.39 µM).
Regarding `CCCCC/C=C\C/C=C\CCCCCCCC(=O)N1CCCC1`, the TGI in series [1] turned out to be 27.5 µg/mL (≈ 82.4 µM); in series [2], 36.6 µg/mL (≈ 110 µM); in series [6] it was 32.6 µg/mL (≈ 97.7 µM); in series [7] it was 12 µg/mL (≈ 36 µM); in series [8] it was 33.9 µg/mL (≈ 102 µM); in [12] it was 7.7 µg/mL (≈ 23.1 µM). Moreover, the concentration for total growth inhibition (TGI) came to 21.9 µg/mL (≈ 65.7 µM) in series [13] and 45.1 µg/mL (≈ 135 µM) in [19]. Further, the GI50 in series [4] is 4.7 µg/mL (≈ 14.1 µM); in series [9], 4.7 µg/mL (≈ 14.1 µM); in series [10], 4.2 µg/mL (≈ 12.6 µM); in series [11], 7 µg/mL (≈ 21 µM); in series [14], 4.7 µg/mL (≈ 14.1 µM); in series [15] it was 5.7 µg/mL (≈ 17.1 µM). The same molecule came in with a 50% growth inhibitory concentration (GI50) in series [16] of 4.2 µg/mL (≈ 12.6 µM). Also, the results for the median lethal concentration (LC50) in series [17] and in [18] were 44.4 µg/mL (≈ 133 µM) and 13.7 µg/mL (≈ 41.1 µM), respectively.
As to `CCCCCCCCCCCCCCCC(=O)N1CCCC1`, the TGI in series [1] came to 13.2 µg/mL (≈ 42.6 µM); in [2], 33.5 µg/mL (≈ 108 µM); in series [3], 12.9 µg/mL (≈ 41.7 µM); in series [6], 12.2 µg/mL (≈ 39.4 µM); in series [7], 11.4 µg/mL (≈ 36.8 µM); in series [8], 22.9 µg/mL (≈ 74 µM). Moreover, the total growth inhibition concentration (TGI) in series [12] is 30 µg/mL (≈ 96.9 µM); in series [13], 16.1 µg/mL (≈ 52 µM). Moreover, the concentration for 50% growth inhibition (GI50) came out at 4.6 µg/mL (≈ 14.9 µM) in series [4]; 4.7 µg/mL (≈ 15.2 µM) in series [9]; 4.6 µg/mL (≈ 14.9 µM) in series [10]; 5.9 µg/mL (≈ 19.1 µM) in [11]; 5.5 µg/mL (≈ 17.8 µM) in series [14]; 6.3 µg/mL (≈ 20.4 µM) in series [15]. It took 4.6 µg/mL (≈ 14.9 µM) to inhibit growth in series [16] by half (GI50). In [5], this molecule showed a 50% lethal concentration (LC50) of 4.8 µg/mL (≈ 15.5 µM).

Broadly, the TGI is the concentration at which net growth stops. As usually defined, the GI50 is the concentration that inhibits growth by half. Broadly, the LC50 is the concentration lethal to half of the exposed cells or organisms.
